Compound activity from PubChem BioAssay.
Ec RNAP inh: E. coli RNAP inhibitors, biochemical | DNA-directed RNA polymerase subunit beta (Escherichia coli (strain K12)), P0A8V2 | E. coli RNA polymerase, fluorescence transcription assay | inhibition, %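 (tested at 10 µM)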 | 62,000 compounds, 0.2% hits; in the data active means inhibition above about 20%
RORa activator: activators of orphan receptor RORA, primary screen, cell-based, luminescence. CHO-K1 Gal4-RORA LBD luciferase reporter; percent increase over mock-subtracted basal signal. activation, % at 10 µM. 65,000 compounds, 1.5% hits;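 active means activation above the mean of all tested compounds plus 3 SD, cut at about 49% in these data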
Target sequence (P35398 whole entry, looked up, the tested form may be a part): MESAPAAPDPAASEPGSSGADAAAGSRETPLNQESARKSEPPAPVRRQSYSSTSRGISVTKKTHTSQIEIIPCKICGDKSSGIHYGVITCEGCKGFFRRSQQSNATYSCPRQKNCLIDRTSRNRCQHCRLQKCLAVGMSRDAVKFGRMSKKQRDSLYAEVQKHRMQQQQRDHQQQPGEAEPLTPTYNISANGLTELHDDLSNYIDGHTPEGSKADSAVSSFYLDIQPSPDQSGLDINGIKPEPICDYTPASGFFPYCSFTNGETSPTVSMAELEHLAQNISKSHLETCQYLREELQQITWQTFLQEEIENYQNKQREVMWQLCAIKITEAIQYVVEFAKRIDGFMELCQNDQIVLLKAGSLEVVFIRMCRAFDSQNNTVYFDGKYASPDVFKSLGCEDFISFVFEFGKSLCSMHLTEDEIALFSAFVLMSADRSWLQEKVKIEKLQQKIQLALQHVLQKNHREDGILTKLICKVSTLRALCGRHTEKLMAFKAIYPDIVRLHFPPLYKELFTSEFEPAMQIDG
MT1-MMP txn act: MT1-MMP promoter reporter activation – cell-based, luciferase luminescence, primary screen; AID 750, 2007; HT1080 MT1-MMP promoter luciferase reporter, overnight; hits give high values; 86,000 compounds, 0.16% hits; activation factor at 10 µM;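 active means activation factor of at least 2 for MT1-MMP transcription at 10 µM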
SF1 activator: activators of human SF-1, primary screen, cell-based, CHO-K1, Gal4-SF-1 LBD, luciferase luminescence. Steroidogenic factor 1 (Homo sapiens), Q13285. CHO-K1 Gal4-SF-1 LBD luciferase reporter; % increase over DMSO SF-1-specific signal. activation, % at 10 µM. 65,000 compounds, 1.9% hits. AID 522, 2006;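 active means activation above the mean activation of all tested compounds plus 3 SD, cut at about 50% in these data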
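material = CHO-K1 cells with Gal4–hSF-1 LBD chimera plus Gal4-driven luciferase | compound = 10 µM single point, 1% DMSO | incubation = 20 h compound exposure at 37 °C after 1 h cell settling | measured by = SteadyLite luciferase luminescence | evaluation = percent activation relative to DMSO median and mock-transfected background | control set = DMSO negative control and −SF1 background wells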
TNAP act DEA: human TNAP enzyme activators, primary screen, biochemical, luminescent, intermediate phosphate acceptor level | purified TNAP, CDP-star luminescence, 100 mM DEA, 30 min; hits give high values; scale: 0 levamisole-inhibited, 1 vehicle-only enzyme | activation factor at 20 µM | AID 813, 2007 | Alkaline phosphatase, tissue-nonspecific isozyme (Homo sapiens), P05186 | 64,000 tested, under 10 active;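 active means activation factor of at least 2 at 20 µM, relative to controls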
A number is an active result; – = inactive; · = not tested or not shown. Sampled rows, rich in hits. Any-hit rate of the full collection: about 2.1%.

SMILES | Ec RNAP inh | RORa activator | MT1-MMP txn act | SF1 activator | TNAP act DEA
CC(C)c1cc(C(=O)Nc2cccnc2)no1 | – | 61.3 | – | – | –
CC1(C)SC2[C@H](NC(=O)C(NC(=O)N3CCNC3=O)c3ccccc3)C(=O)N2C1C(=O)O (stereo partly specified) | – | – | – | – | –
Cc1nn(-c2ccccn2)c2c1-c1nc(N)ncc1CC2 | – | 51 | – | – | –
Cc1ccc(-n2c(C)cc(C)c(C#N)c2=O)cc1Cl | – | – | – | – | –
Cc1cc(=O)n2nc(N3CCC(C(=O)NCCC4=CCCCC4)CC3)sc2n1 | – | – | – | – | –
Cc1nn(C)c(C)c1/C=C/C(=O)c1cccs1 | · | · | – | · | ·
COc1ccc(-c2noc(-c3ccc(Cl)cc3)n2)cc1 | – | 49 | – | – | –
C=CCNCc1cccn1-c1ccccc1 | – | – | – | – | –
O=C(COc1ccccc1)Nc1nc2ccccc2[nH]1 | – | 55 | – | 60 | –
CCCc1nc(-c2ccc(-c3ccc(F)cc3)cc2)no1 | – | – | – | 53.3 | –
O=C(CSc1nnc(-c2ccc3c(c2)OCCO3)o1)N1CCCC1 | – | – | – | 50 | –
CCCC(=O)Nc1ccc(NC(=O)c2cccs2)cn1 | – | – | – | – | –
NC(=O)c1ccc(NC(=O)C2CCCO2)cc1 (stereo unspecified) | · | · | – | · | ·
CCN(Cc1ccccc1)C(=O)CCCOc1ccccc1 | – | 58.0 | – | – | –
COC(=O)c1ccc(C(NC(=O)OCc2ccccc2)/C(F)=C/[C@@H](C)C(=O)NCCc2c[nH]c3ccc(OC)cc23)cc1 (stereo partly specified) | · | · | – | · | ·
CCN(CC)c1ccc2cc(-c3nnc(-c4ccncc4)o3)c(=O)oc2c1 | – | – | – | 73.2 | –
O=C(Nc1ccc(NC(=O)C2CC2)nc1)c1ccco1 | – | – | – | 51 | –
Clc1ccc(-n2ncc3c(NCc4ccccn4)ncnc32)cc1 | – | – | – | 74 | –
Cc1ccccc1-c1noc(-c2cccs2)n1 | – | – | – | 53 | –
COc1ccc(CNC(=O)[C@H](C)[C@H]2C[C@]2(C)[C@H](NC(=O)OCc2ccccc2)c2ccccc2)cc1OC | · | · | – | · | ·
CCN(CC)C(=O)Oc1ccc2c(=O)c(-c3ccc(OC)cc3)c(C)oc2c1 | – | 60.4 | – | – | –
c1ccc(-c2nc(C3CCCCC3)no2)cc1 | – | – | – | – | –
O=C(Nc1ccc(NC(=O)C2CC2)nc1)c1cccs1 | – | – | – | 52 | –
COC(=O)c1ccc2c(c1)N(Cc1nc(-c3cccc(C)c3)oc1C)C(=O)C1CCCN21 (stereo unspecified) | – | – | – | – | –
CCOc1ccc(NC(=O)c2cccc(-n3cnnn3)c2)cc1 | – | – | – | – | –
SMILES | Ec RNAP inh | RORa activator | MT1-MMP txn act | SF1 activator | TNAP act DEA
Cc1cccc(Cn2c(=O)n(CCCC(=O)NCc3ccco3)c(=O)c3ccccc32)c1 | – | 55 | – | – | –
c1ccn2c(SCc3ccc4c(c3)OCCO4)nnc2c1 | – | 57 | – | – | –
O=C(Nc1ccccc1)N(O)c1ccc(Cl)cc1 | – | – | – | 58.1 | –
COC(=O)N1C2(C=CC1(C)C(=O)NCc1ccccn1)CCCCC2 (stereo unspecified) | · | · | – | · | ·
Cc1ccccc1Cn1c(=O)n(CCCC(=O)NCc2ccco2)c(=O)c2ccccc21 | – | – | – | – | –
COc1cccc(-c2nn(-c3ccccc3)cc2CO)c1 | – | 62 | – | – | –
Cc1ccc2cc(C#N)c(SCC(=O)NCC3CCCO3)nc2c1 (stereo unspecified) | – | – | – | – | –
O=C(NCC1CCCO1)c1ccc(N2CCCCC2)nc1 (stereo unspecified) | – | – | – | – | –
Cc1ccc(N2C(=O)c3ccccc3C2=O)cc1C | · | · | – | · | –
CC(C)c1nnc(NC(=O)CCC(=O)Nc2ccc(F)cc2)s1 | · | – | – | – | –
O=C(Nc1nccs1)c1ccc(Br)o1 | – | – | – | 65 | –
